This is a sample that favours compounds with a hit; in the whole collection about 2.4% have one here.
aDG glyco act = increases alpha dystroglycan glycosylation | Pro5-aDG cells, alpha-DG glycosylation AlphaScreen (IIH6); 0% Pro5, 100% B10-LARGE cell signal | activation, % at 10 µM | hit rate 0.22% among 360,000;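 active = activation of at least 8% versus controls, or a plate z-score of at least 8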;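 note: Pro5 are CHO cells carrying HIG-tagged alpha-DG that lacks glycosylation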
NR2E3 ag-1 = agonists of human nuclear receptor NR2E3. Q9Y5X4. GST-NR2E3/biotin-RetCOR TR-FRET, 1536-well. inhibition of corepressor binding, % at 4.78 µM. hit rate 0.12% among 320,000. AID 2300;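 active = percent inhibition above the cutoff of mean plus 3 SD of all tested compounds, set per screening campaign, cut at about 20% in these data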;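 note: 0% = DMSO wells and 100% = biotin wells as full block of FRET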
Target sequence (Q9Y5X4 whole entry, looked up): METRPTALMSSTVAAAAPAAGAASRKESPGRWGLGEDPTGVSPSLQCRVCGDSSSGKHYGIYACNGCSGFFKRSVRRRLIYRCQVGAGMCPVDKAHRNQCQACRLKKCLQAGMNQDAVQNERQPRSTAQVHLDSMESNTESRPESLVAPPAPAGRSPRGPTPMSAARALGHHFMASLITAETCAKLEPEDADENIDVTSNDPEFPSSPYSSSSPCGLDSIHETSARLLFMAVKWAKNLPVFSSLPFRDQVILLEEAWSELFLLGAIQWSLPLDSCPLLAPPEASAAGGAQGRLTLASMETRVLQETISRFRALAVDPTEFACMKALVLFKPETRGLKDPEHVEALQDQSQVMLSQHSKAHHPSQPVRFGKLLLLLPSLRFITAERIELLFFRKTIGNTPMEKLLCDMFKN
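Format: 1536-well format; test system: GST-NR2E3 and biotin-RetCOR proteins; read-out basis: percent inhibition of TR-FRET ratio; timing: 5 h incubation at 4 °C; detection: time-resolved FRET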
MPTP block = permeability transition pore inhibition; isolated mouse mitochondria, Ca2+ swelling absorbance, 30 min; inhibition, % at 10 µM; hit rate 1.4% among 360,000; AID 602449;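 active = inhibition of 50% or more, scaled per plate between neutral and stimulator controls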;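 note: 0% = DMSO wells given calcium and 100% = 1 mM EGTA wells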
NR2E3 ag-2 = agonists of human NR2E3 nuclear receptor. Q9Y5X4. CHO-S Gal4-NCOR/VP16-NR2E3 two-hybrid, luciferase. inhibition of corepressor binding, % at 3.98 µM. hit rate 0.35% among 360,000. AID 602229;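 active = inhibition above the mean of all tested compounds plus 3 SD, cut at about 70% in these data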;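 note: 0% = DMSO with NR2E3 transfected cells and 100% = cells lacking NR2E3 construct; higher means lower luciferase signal from less NR2E3 corepressor binding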
697 NFkB inh = lowers PMA/ionomycin-induced NF-kB signal in 697 B cells. 697 B-cell NF-kB luciferase reporter, 16 h. inhibition, % at 4 µM. hit rate 0.33% among 330,000; in the data active = inhibition above about 35%
Jurkat NFkB inh = inhibitors of the PMA/ionomycin-induced NF-kB reporter in Jurkat cells | PMA/ionomycin-induced NF-kB luciferase reporter, luminescence | inhibition, % at 4 µM | hit rate 0.53% among 330,000 | AID 435003; in the data active = inhibition above about 50%
NR2E3 ag confirm = confirmation of human NR2E3 agonists; shares compounds with NR2E3 ag-2; CHO-S mammalian two-hybrid NR2E3-NCOR, luciferase luminescence; inhibition, % at 3.98 µM; hit rate 51% among 2,300;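 active = average inhibition above a cutoff equal to the mean inhibition of all tested compounds plus one SD, cut at about 70% in these data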;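 note: 0% = DMSO in NR2E3 cells and 100% = DMSO in cells lacking NR2E3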
VP16 counter = GAL4-VP16 reporter inhibition in NR2E3 agonist counterscreen. shares compounds with NR2E3 ag-2. CHO-S GAL4-VP16 luciferase reporter, luminescence. inhibition, % at 3.98 µM. hit rate 29% among 2,300. AID 624379;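 active = mean inhibition above a cutoff equal to the average over all tested compounds plus one standard deviation, cut at about 70% in these data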;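 note: luciferase from a UAS reporter driven by GAL4-VP16 transactivation; 0% = DMSO with VP16-transfected cells and 100% = DMSO with cells lacking VP16; higher means less reporter light so more repression of VP16 activity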
The depositor's hits bear a star; . = no result shown.

SMILES	aDG glyco act	NR2E3 ag-1	MPTP block	NR2E3 ag-2	697 NFkB inh	Jurkat NFkB inh	NR2E3 ag confirm	VP16 counter
CN(c1ccccc1)S(=O)(=O)c1cccc(NC(=O)CSc2nnc(N)s2)c1	1	-3	8	20	-16	-10	.	.
CCn1c(=O)c(C(=O)Nc2nc3ccccc3[nH]2)c(O)c2ccccc21	0	2	5	57	10	13	14	44
COc1ccc(OC)c(Nc2nc(-c3c(C)nc4ncccn34)cs2)c1	0	1	0	49	16	9	-33	19
COc1ccc(CNCCNC(=O)c2nonc2N)cc1OC	0	0	0	21	20	5	.	.
O=C(Nc1ccc(Cc2ccncc2)cc1)C1CCC(N2C(=O)C3C4C=CC(C4)C3C2=O)CC1 (stereo not given)	1	3	5	38	-32	6	.	.
COc1ccc(NS(=O)(=O)c2ccc(C)c(C(=O)N(C)CC(=O)Nc3cccc(OC)c3)c2)cc1	0	-2	0	-7	2	5	.	.
COc1ccc(NC2c3ccccc3C(=O)N2Cc2ccccc2Cl)cc1OC (stereo not given)	0	-1	2	69	21	10	71*	-8
COc1ccc(CNC(=O)c2cccc3c(-c4cnn(C)c4)coc23)cc1OC	2	.	16	63	.	.	41	34
CCOc1ccc(OCc2cccc(C(=O)N3CCCCCC3)c2)cc1	1	0	3	-212	-27	26	.	.
CCc1nc2ccc(C(=O)N(C)C(C)C)cn2c1N(CC)Cc1cccc(Br)c1	0	.	0	72*	.	.	69	-10
O=C(CCCN1C(=O)C(=Cc2ccc3c(c2)OCO3)SC1=S)Nc1ccc(C(=O)O)c(O)c1	0	.	0	50	.	.	8	66
CC(C)CCCCCCCCCCCCC(=O)NCC(=O)NC1C(O)C(O)C(Nc2ncnc3nc[nH]c23)OC1C(O)CO (stereo not given)	0	.	2	100*	.	.	100*	101*
O=C(Nc1nc(-c2ccccc2)cs1)Nc1ccc(F)cc1F	0	-4	2	-19	-11	-3	.	.
CCOC(=O)Cc1nnc2c(Nc3ccc(C)cc3)nc3nonc3n12	0	0	12	-18	-25	-27	.	.
Cc1nn(CCCC(=O)NCc2ccccc2)c(=O)c2nn(-c3ccccc3)c(C)c12	0	-1	-1	-6	8	19	.	.
CCC(=O)N1CCc2cc(S(=O)(=O)CCC(=O)NCCc3ccc(S(N)(=O)=O)cc3)ccc21	0	4	-1	-26	-2	7	.	.
O=C1c2ccccc2C(=O)c2[nH]c(=O)[nH]c21	1	-4	1	68	4	2	75*	32
COc1ccccc1C(=O)N1CCN(CCNC(=O)C(=O)Nc2ccc(Br)c(C)c2)CC1	0	8	-1	49	-21	6	39	36
O=c1c2c(nc3c(-c4ccc(Cl)cc4)c[nH]n13)CCC2	1	-6	0	77*	4	-18	66	50
Cc1cccc(C)c1Nc1c(-c2ccccn2)nc2ccccn12	1	0	5	77*	-3	1	17	2
CC1CCN(C(=O)CSc2nc3ccccc3s2)CC1	0	2	6	-138	-72	-67	.	.
O=C(C1=C(O)C(=O)N(CCN2CCOCC2)C1c1cccc([N+](=O)[O-])c1)c1cc2ccccc2o1 (stereo not given)	0	.	-4	1	.	.	.	.
CC1Cc2ccccc2N1S(=O)(=O)c1cnc[nH]1 (stereo not given)	0	-4	3	5	18	8	.	.
COc1cc(OC)c(OC)cc1CNC(=O)c1ccc(COc2ccccc2)cc1	1	2	27	58	-19	-1	37	39
Clc1ccc(-n2ncc3c(N4CCCCCC4)ncnc32)cc1	0	10	2	86*	-141	16	83*	48
SMILES	aDG glyco act	NR2E3 ag-1	MPTP block	NR2E3 ag-2	697 NFkB inh	Jurkat NFkB inh	NR2E3 ag confirm	VP16 counter
CC(C)C(=O)Nc1cccc(C(=O)Nc2ccc(S(=O)(=O)Nc3nccs3)cc2)c1	0	2	-2	-24	10	-1	.	.
O=C(O)C1C2C=CC(C2)C1C(=O)NCc1ccccc1F (stereo not given)	0	7	0	-12	18	10	.	.
CCc1sc(C(=O)N2CCN(c3ncccn3)CC2)cc1Br	0	-2	-2	-33	4	15	.	.
CCCc1nn2c(=O)c(C(c3cccc(Cl)c3)c3c(O)nc4sc(CCC)nn4c3=O)c(O)nc2s1	0	-2	0	-14	-7	1	.	.
O=C(Nc1cccc2nsnc12)c1ccc(-c2ccc(Br)cc2)o1	0	-1	2	4	-42	-24	.	.
CC(=O)N1CCCc2cc(S(=O)(=O)N3CCCC(C(=O)N4CCN(c5cc(C)ccc5C)CC4)C3)ccc21 (stereo not given)	1	-4	19	98*	-23	20	91*	79*
Cc1ccc(C(=O)Nc2ccc3c(c2)OCO3)cc1Cl	0	-1	1	-57	-70	-149	.	.
Cc1ccccc1-c1nnn(Cc2cccc(S(=O)(=O)N3CCOCC3)c2)n1	0	-1	8	64	8	2	13	31
NS(=O)(=O)c1ccc(CNC(=S)Nc2ccc(F)c(Cl)c2)cc1	0	-2	1	-15	15	14	.	.
OC[C@@H]1CN(Cc2cccc3ccccc23)C[C@H](n2cnc3c(NCc4ccco4)ncnc32)O1	-1	.	-2	53	.	.	6	8
CCOC(=O)C1CCN(c2c(NCCC(C)C)c(=O)c2=O)CC1	0	1	4	-5	3	2	.	.
N#CC(=C(O)COC(=O)CCCNC(=O)c1ccc(Cl)cc1)c1nc2ccccc2[nH]1	0	.	0	-9	.	.	.	.
CN(CC(=O)Nc1cccc(F)c1)C(=O)c1cccc(S(=O)(=O)N2CCN(c3ccc(F)cc3)CC2)c1	2	.	1	50	.	.	46	26
Cn1cc(-c2coc3c(C(=O)NCc4cccnc4)cccc23)cn1	0	.	0	-26	.	.	.	.
CC[C@@H](C)[C@H](NC(=O)OC(C)(C)C)c1nnc(S(=O)(=O)Cc2cc(C)ccc2C)o1	0	0	27	-8	-26	22	.	.
COc1cccc(/C=C/c2ccc3cccc(O)c3n2)c1	0	-2	0	-154	-239	-112	.	.
Cc1ccccc1-c1cc2c(c3c1ccn3C)C1CCC2C1 (stereo not given)	0	.	2	-21	.	.	.	.
Clc1ccc2nc(-c3ccccn3)c(Nc3ccc4c(c3)OCO4)n2c1	1	2	-3	52	.	.	-66	-87
CC1Cc2nc(SCC(=O)NCC3CCCO3)n(C)c(=O)c2S1 (stereo not given)	0	2	-1	-18	-17	-31	.	.
CCCc1nc2oc3c(NCC4CCCO4)ncnc3c2c2c1COC(C)(C)C2 (stereo not given)	0	-1	0	-5	11	0	.	.
